pEC50: −log10 of the molar value.

For orientation: inhibition means the percentage by which the read-out fell short of the control. A higher inhibition goes with a response far below the control. The term pEC50 denotes the EC50 on a negative log10 scale, so that one unit is a factor of ten. The low end stands for a high EC50, the high end for a low EC50.

Series [1] concerns the target Vascular endothelial growth factor receptor 3 (Homo sapiens) (UniProt P35916). Kind of series: Inhibition of biotinylated ligand binding to wild-type human partial length FLT4 (E821 to E1196 residues) expressed in bacterial expression system at 50 nM measured after 1 hr by kinomescan assay relative to control. In a few lines:
(§1)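 Kinase-tagged T7 phage was grown in an E. coli BL21-derived host at 32 °C until lysis, and the lysate was clarified. Kinase was bound to streptavidin beads carrying a biotinylated ligand, with test compound at 50 nM (final DMSO), in binding buffer for 1 h at rt. Bound kinase was eluted and quantified by qPCR. Result is POC relative to the DMSO (100%) and control-compound (0%) references.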

The target in series [2] is Cyclin-dependent kinase 8 (Homo sapiens, UniProt P49336). Kind of series: Inhibition of biotinylated ligand binding to wild-type human partial length CDK8 (M1 to T360 residues) expressed in Escherichia coli BL21 at 50 nM measured after 1 hr by kinomescan assay relative to control. The method, boiled down: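 T7 phage-tagged kinase lysates from E. coli BL21 were mixed with streptavidin beads carrying biotinylated ligand and 50 nM compound. Incubated 1 h at room temperature with shaking, washed, then eluted 30 min with 0.5 μM non-biotinylated ligand. Kinase was quantified by qPCR. POC = (test − positive)/(DMSO − positive) ×100, with a control compound as positive.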
Cyclin-dependent kinase 8, sequence (P49336 whole entry, the tested form may be a part): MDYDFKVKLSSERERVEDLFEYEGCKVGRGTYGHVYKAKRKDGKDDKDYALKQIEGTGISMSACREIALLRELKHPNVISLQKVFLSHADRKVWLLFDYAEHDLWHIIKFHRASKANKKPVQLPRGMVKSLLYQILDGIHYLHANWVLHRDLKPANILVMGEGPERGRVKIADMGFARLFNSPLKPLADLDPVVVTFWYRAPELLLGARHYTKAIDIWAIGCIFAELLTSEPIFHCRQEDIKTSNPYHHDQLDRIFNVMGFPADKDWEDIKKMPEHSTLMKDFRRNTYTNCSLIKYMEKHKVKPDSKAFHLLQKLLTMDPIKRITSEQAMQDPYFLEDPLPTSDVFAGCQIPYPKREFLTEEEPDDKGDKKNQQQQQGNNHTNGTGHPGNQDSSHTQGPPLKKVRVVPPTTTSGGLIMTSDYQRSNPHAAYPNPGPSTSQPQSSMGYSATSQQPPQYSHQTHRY

Series [3] deals with Phosphatidylinositol 5-phosphate 4-kinase type-2 beta (Homo sapiens) (UniProt P78356). Put plainly: Inhibition of biotinylated ligand binding to wild-type human full length PIP5K2B (M1 to T416 residues) expressed in bacterial expression system at 50 nM measured after 1 hr by kinomescan assay relative to control. The method, boiled down:
as §1

Series [4] deals with cGMP-dependent protein kinase 1 (Homo sapiens) (UniProt Q13976). Kind of series: Inhibition of biotinylated ligand binding to wild-type human partial length PRKG1 (L339 to F686 residues) expressed in bacterial expression system at 50 nM measured after 1 hr by kinomescan assay relative to control. The method, boiled down:
as §1

Series [5] concerns the target Mitogen-activated protein kinase kinase kinase 2 (Homo sapiens) (UniProt Q9Y2U5). Kind of series: Inhibition of biotinylated ligand binding to wild-type human partial length MAP3K2 (S315 to H619 residues) expressed in mammalian expression system at 50 nM measured after 1 hr by kinomescan assay relative to control. The method, boiled down:
(§2)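 Competition binding: kinase was bound to streptavidin beads carrying a biotinylated ligand, with test compound at 50 nM, in 20% SeaBlock, 0.17x PBS, 0.05% Tween 20 and 6 mM DTT for 1 h at rt with shaking. After washing, kinase was eluted with 0.5 μM free ligand and quantified by qPCR. Result is POC relative to the DMSO (100%) and control-compound (0%) references.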

Series [6] concerns Hepatocyte growth factor receptor (Homo sapiens), P08581 [Y1235D]. Put plainly: Inhibition of biotinylated ligand binding to human partial length MET Y1235D mutant (D1010 to S1367 residues) expressed in bacterial expression system at 50 nM measured after 1 hr by kinomescan assay relative to control. The method, boiled down: as §1
Hepatocyte growth factor receptor (Homo sapiens), P08581 [Y1235D], sequence (P08581 whole entry Y1235D, the tested form may be a part): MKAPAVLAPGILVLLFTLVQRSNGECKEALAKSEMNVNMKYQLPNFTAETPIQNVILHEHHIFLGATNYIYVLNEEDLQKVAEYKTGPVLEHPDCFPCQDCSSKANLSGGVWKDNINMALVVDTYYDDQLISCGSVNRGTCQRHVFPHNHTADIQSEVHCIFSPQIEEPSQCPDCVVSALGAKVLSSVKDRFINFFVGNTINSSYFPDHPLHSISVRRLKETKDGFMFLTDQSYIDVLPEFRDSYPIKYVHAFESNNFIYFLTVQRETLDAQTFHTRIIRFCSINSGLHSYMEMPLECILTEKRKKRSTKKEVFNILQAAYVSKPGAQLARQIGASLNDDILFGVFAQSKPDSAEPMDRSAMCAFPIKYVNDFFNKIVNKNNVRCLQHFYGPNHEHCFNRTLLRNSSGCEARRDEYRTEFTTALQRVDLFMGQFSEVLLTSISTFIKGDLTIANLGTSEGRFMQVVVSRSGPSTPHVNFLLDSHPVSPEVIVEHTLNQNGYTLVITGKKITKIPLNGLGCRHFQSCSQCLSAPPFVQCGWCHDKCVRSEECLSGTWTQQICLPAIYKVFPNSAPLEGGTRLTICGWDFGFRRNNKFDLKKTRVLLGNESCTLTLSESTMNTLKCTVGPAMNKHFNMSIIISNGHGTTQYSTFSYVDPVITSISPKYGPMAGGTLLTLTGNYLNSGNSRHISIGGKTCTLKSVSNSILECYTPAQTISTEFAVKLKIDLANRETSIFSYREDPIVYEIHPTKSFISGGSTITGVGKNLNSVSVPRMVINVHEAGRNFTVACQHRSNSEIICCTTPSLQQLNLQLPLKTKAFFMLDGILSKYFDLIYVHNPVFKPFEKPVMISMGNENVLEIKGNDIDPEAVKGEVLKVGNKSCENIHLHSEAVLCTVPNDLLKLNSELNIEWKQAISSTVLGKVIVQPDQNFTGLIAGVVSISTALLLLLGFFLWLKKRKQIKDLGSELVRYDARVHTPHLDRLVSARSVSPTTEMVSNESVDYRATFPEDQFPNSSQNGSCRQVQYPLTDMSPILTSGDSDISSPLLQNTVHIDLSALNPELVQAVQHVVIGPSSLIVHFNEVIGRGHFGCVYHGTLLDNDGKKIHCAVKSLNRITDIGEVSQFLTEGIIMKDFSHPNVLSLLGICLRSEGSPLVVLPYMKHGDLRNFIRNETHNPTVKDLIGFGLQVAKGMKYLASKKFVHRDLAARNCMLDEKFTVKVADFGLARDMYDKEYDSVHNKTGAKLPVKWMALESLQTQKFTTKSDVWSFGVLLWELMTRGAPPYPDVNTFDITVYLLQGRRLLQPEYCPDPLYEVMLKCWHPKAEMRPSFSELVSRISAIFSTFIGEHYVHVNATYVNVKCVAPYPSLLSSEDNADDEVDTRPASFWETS
A short description of series [7]: Selectivity ratio of EC50 for rat H9c2 cells to EC50 for human OCI-AML3 cells. In kind it is toxicity. The note with it: H9c2 cells versus OCI-AML3 cells, read-out: Ratio EC50.
In series [8] the target is Serine/threonine-protein kinase 32C (Homo sapiens) (UniProt Q86UX6). Put plainly: Inhibition of biotinylated ligand binding to wild-type human partial length YANK3 (M68 to G486 residues) expressed in bacterial expression system at 50 nM measured after 1 hr by kinomescan assay relative to control. The method, boiled down:
as §1

Series [9] addresses cAMP-dependent protein kinase catalytic subunit alpha (Homo sapiens) (UniProt P17612). Put plainly: Inhibition of biotinylated ligand binding to wild-type human partial length PKAC-alpha (G10 to F351 residues) expressed in bacterial expression system at 50 nM measured after 1 hr by kinomescan assay relative to control.
Series [10] deals with Protein kinase C theta type (Homo sapiens) (UniProt Q04759). Kind of series: Inhibition of biotinylated ligand binding to wild-type human partial length PRKCQ (L350 to S706 residues) expressed in bacterial expression system at 50 nM measured after 1 hr by kinomescan assay relative to control. The method, boiled down: as §1
For series [11], the target named is Serine/threonine-protein kinase RIO1 (Homo sapiens) (UniProt Q9BRS2). Kind of series: Inhibition of biotinylated ligand binding to wild-type human full length RIOK1 (M1 to K568 residues) expressed in bacterial expression system at 50 nM measured after 1 hr by kinomescan assay relative to control. In a few lines: as §1
Serine/threonine-protein kinase RIO1 (Homo sapiens), sequence (Q9BRS2 whole entry, the tested form may be a part): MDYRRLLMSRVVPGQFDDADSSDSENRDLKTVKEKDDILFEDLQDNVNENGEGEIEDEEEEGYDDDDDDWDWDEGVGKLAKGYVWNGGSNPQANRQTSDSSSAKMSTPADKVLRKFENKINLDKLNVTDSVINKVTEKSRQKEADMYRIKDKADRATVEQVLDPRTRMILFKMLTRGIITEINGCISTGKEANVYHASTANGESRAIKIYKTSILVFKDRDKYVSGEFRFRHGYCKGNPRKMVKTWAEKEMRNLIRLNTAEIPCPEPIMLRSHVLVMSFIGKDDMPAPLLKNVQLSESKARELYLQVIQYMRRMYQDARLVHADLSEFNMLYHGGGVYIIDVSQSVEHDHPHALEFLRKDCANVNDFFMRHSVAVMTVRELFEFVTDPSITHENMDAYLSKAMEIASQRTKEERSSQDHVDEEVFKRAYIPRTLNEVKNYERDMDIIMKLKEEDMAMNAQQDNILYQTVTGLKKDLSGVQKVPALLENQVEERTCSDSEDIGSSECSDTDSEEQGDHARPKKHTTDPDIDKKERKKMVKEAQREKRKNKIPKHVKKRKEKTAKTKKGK
The target in series [12] is BMP-2-inducible protein kinase (Homo sapiens) (UniProt Q9NSY1). Kind of series: Inhibition of biotinylated ligand binding to wild-type human partial length BIKE (S34 to N329 residues) expressed in bacterial expression system at 50 nM measured after 1 hr by kinomescan assay relative to control. In a few lines:
as §1

Series [13] addresses High affinity nerve growth factor receptor (Homo sapiens) (UniProt P04629). Kind of series: Inhibition of biotinylated ligand binding to wild-type human partial length TRKA (G475 to G790 residues) expressed in mammalian expression system at 50 nM measured after 1 hr by kinomescan assay relative to control. In a few lines: as §2
The target in series [14] is cGMP-dependent protein kinase 2 (Homo sapiens) (UniProt Q13237). Put plainly: Inhibition of biotinylated ligand binding to wild-type human partial length PRKG2 (S422 to F762 residues) expressed in mammalian expression system at 50 nM measured after 1 hr by kinomescan assay relative to control. In a few lines:
as §2

Series [15] addresses cAMP-dependent protein kinase catalytic subunit beta (Homo sapiens) (UniProt P22694). Kind of series: Inhibition of biotinylated ligand binding to wild-type human full length PKAC-beta (M1 to F351 residues) expressed in bacterial expression system at 50 nM measured after 1 hr by kinomescan assay relative to control.
Series [16] relates to MV4-11. Put plainly: cells. Conditions: Homo sapiens, MV4-11, 48 h.
Series [17] has as its system OCI-AML-3. Kind of series: cells. The note with it: Homo sapiens, OCI-AML-3, 48 h.
The target in series [18] is Serine/threonine-protein kinase haspin (Homo sapiens) (UniProt Q8TF76). Kind of series: Inhibition of biotinylated ligand binding to wild-type human partial length HASPIN (I452 to K798 residues) expressed in mammalian expression system at 50 nM measured after 1 hr by kinomescan assay relative to control.
Series [19] deals with Activin receptor type-1 (Homo sapiens) (UniProt Q04771). Put plainly: Inhibition of biotinylated ligand binding to wild-type human ACVR1 (C188 to C509 residues) expressed in bacterial expression system at 50 nM measured after 1 hr by kinomescan assay relative to control. In a few lines:
as §1

Series [20] deals with Serine/threonine-protein kinase RIO3 (Homo sapiens) (UniProt O14730). Put plainly: Inhibition of biotinylated ligand binding to wild-type human full length RIOK3 (M1 to E519 residues) expressed in bacterial expression system assessed at 50 nM measured after 1 hr by kinomescan assay relative to control. The method, boiled down: as §1
Serine/threonine-protein kinase RIO3 (Homo sapiens), sequence (O14730 whole entry, the tested form may be a part): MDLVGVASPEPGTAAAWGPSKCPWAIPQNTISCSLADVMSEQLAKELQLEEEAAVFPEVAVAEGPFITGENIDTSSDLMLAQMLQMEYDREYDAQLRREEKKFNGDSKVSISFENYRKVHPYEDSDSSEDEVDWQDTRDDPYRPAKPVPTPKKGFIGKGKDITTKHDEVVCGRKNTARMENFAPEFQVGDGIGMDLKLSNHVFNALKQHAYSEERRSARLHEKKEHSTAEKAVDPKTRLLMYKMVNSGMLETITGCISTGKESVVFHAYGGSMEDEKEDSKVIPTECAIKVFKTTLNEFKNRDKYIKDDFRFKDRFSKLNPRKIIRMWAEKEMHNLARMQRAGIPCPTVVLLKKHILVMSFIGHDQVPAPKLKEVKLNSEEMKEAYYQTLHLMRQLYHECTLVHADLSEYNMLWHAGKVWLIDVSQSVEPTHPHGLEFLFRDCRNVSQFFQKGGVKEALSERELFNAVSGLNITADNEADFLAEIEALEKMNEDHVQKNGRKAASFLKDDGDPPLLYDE
Series [21] deals with Non-receptor tyrosine-protein kinase TNK1 (Homo sapiens) (UniProt Q13470). Kind of series: Inhibition of biotinylated ligand binding to wild-type human full length TNK1 (M1 to P661 residues) expressed in bacterial expression system at 50 nM measured after 1 hr by kinomescan assay relative to control. The method, boiled down:
as §1

Activin receptor type-1 (Homo sapiens), sequence (Q04771 whole entry, the tested form may be a part): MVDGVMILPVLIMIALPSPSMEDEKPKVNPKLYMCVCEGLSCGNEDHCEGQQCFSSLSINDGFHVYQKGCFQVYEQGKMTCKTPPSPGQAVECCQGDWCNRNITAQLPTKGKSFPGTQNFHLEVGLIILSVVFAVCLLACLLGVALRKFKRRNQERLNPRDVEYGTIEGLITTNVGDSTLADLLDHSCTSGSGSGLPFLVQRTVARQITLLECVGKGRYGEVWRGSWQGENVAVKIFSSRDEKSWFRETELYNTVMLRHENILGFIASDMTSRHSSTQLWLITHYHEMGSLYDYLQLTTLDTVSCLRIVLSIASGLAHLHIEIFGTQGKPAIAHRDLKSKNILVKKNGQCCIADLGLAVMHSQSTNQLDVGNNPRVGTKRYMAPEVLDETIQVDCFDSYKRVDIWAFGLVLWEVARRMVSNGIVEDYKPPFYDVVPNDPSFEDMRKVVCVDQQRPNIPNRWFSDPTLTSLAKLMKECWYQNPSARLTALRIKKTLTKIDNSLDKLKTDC
BMP-2-inducible protein kinase (Homo sapiens), sequence (Q9NSY1 whole entry, looked up, the tested form may be a part): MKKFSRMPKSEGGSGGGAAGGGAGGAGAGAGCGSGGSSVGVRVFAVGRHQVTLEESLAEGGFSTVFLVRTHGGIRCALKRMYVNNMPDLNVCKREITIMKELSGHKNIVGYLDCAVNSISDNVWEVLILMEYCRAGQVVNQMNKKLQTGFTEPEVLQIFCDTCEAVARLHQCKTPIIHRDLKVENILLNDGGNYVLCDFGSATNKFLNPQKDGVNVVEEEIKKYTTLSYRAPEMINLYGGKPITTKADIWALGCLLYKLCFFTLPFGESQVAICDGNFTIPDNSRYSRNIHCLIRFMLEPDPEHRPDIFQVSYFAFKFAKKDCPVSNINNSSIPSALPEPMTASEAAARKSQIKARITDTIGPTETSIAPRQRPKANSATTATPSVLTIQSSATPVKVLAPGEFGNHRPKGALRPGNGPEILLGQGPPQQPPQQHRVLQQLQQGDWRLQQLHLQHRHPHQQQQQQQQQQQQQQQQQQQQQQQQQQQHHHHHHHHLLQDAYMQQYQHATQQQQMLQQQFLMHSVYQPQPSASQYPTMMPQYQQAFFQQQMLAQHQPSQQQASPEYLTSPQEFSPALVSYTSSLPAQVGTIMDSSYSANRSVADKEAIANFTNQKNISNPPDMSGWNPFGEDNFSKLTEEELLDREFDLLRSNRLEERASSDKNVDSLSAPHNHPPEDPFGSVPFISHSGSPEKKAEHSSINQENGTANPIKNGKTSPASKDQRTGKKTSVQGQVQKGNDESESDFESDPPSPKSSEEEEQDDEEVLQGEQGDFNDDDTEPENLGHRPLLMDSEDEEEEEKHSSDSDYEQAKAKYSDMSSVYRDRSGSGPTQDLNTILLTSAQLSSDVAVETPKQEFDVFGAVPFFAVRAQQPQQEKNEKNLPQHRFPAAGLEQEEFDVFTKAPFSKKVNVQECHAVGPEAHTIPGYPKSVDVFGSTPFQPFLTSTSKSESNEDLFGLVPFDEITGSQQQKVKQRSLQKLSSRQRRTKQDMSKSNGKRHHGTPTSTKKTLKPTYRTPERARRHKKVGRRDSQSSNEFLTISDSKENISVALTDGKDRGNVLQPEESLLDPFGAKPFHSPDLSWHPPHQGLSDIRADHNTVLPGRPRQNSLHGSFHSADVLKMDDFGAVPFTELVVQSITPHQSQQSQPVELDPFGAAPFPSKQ
Phosphatidylinositol 5-phosphate 4-kinase type-2 beta (Homo sapiens), sequence (P78356 whole entry, the tested form may be a part): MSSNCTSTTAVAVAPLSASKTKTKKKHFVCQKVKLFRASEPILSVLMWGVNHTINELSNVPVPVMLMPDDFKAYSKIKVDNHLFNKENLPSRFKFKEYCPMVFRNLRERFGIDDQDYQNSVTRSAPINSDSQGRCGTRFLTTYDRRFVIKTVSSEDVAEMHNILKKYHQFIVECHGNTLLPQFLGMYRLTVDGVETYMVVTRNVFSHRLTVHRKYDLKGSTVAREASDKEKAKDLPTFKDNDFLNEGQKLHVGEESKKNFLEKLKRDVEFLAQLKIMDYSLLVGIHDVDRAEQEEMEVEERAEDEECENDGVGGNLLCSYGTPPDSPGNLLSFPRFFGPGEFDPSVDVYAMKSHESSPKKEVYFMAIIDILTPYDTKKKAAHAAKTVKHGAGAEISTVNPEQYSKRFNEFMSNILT

With `CN(C)[C@@H]1CC[C@@]2(C)[C@@H](CC[C@@H]3[C@@H]2CC[C@]2(C)C(c4cccc5cnccc45)=CC[C@@H]32)C1`, the inhibition in series [1], in series [2], in series [3], in series [4], in series [5] and in series [6] was more than 80% each time. For the same compound, the inhibition in series [8], in series [9], in series [10], in series [11], in [12] and in series [13] was more than 80% in each case. Moreover, the inhibition in [14], in series [15], in series [18], in series [19], in [20] and in [21] was more than 80% throughout. The selectivity ratio in series [7] is 3 to 4. For the same compound, the pEC50 was 5.27 in series [16] and 5.32 in series [17].

For the origin of these results see ChEMBL document CHEMBL4619723, “New CDK8 inhibitors as potential anti-leukemic agents - Design, synthesis and biological evaluation” (Bioorg Med Chem, 2020).
